Calls of active or inactive are those of the source.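 How the source made its calls: active means at 10 µM, induced P-selectin expression inhibited by 50% or more; inactive means less than 50% inhibition.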
The compounds below were run on human washed platelets, SFLLRN-induced P-selectin, flow cytometry (assay: reduced P-selectin exposure on PAR1-stimulated platelets – cell-based, human washed platelets, flow cytometry, dry powder, single point (AID 493031)). Conditions: at 10 µM; stronger effect = higher value.
Outline: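 Material: washed platelets from individual donors; Also added: SFLLRN stimulation; Dosing: compound at 10 µM; Timing: 20 min compound pretreatment, 15 min SFLLRN activation, 20 min antibody staining; Measured by: flow cytometry, PE anti-P-selectin staining.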

SMILES | inhibition
CCCC(=O)Nc1cccc(NC(=O)c2ccccc2Cl)c1 | 98.3%
CCCC(=O)Nc1cccc(NC(=O)c2ccc(S(C)(=O)=O)cc2)c1 | 9.82% (inactive)
CCCC(=O)Nc1cccc(NC(=O)c2cccc(NC(C)=O)c2)c1 | 41% (inactive)
CCCC(=O)Nc1cccc(NC(=O)c2ccc(C)cc2)c1 | 21.8% (inactive)
CCCC(=O)Nc1cccc(NC(=O)c2cccc([N+](=O)[O-])c2)c1 | 50.7%
CCCC(=O)Nc1cccc(NC(=O)c2ccccc2F)c1 | 97.4%
CCCC(=O)Nc1cccc(NC(=O)c2cccc(Oc3ccccc3)c2)c1 | 92%
CCCC(=O)Nc1cccc(NC(=O)c2ccccc2C)c1 | 95.8%
CCCC(=O)Nc1cccc(NC(=O)c2ccc(C(F)(F)F)cc2)c1 | 21% (inactive)
CCCC(=O)Nc1cccc(NC(=O)c2cccnc2)c1 | 4.33% (inactive)
CCCC(=O)Nc1cccc(NC(=O)c2ccc(OC)cc2)c1 | 15.3% (inactive)
CCCC(=O)Nc1cccc(NC(=O)c2cccc(Cl)c2)c1 | 94.1%
CCCC(=O)Nc1cccc(NC(=O)c2cccc(S(C)(=O)=O)c2)c1 | 23.9% (inactive)
CCCC(=O)Nc1cccc(NC(=O)c2ccc(Cl)cc2)c1 | 73.9%
CCCC(=O)Nc1cccc(NC(=O)c2cccc(C#N)c2)c1 | 66.7%
CCCC(=O)Nc1cccc(NC(=O)c2ccco2)c1 | 30.5% (inactive)
CCCC(=O)Nc1cccc(NC(=O)c2cnc3ccccc3c2)c1 | 10.4% (inactive)
CCCC(=O)Nc1cccc(NC(=O)c2ccc(F)cc2)c1 | 56.9%
O=C(Nc1ccccc1)c1ccccc1Br | 98.5%
CCCC(=O)Nc1cccc(NC(=O)c2ccccc2OC)c1 | 46.1% (inactive)
CCCC(=O)Nc1cccc(NC(=O)c2cccc(-c3ccccc3)c2)c1 | 94.4%
